# This is a sample that favours compounds with a hit; in the whole collection about 4.1% have one here.
# Apaf1 inhib – human Apaf-1 inhibition; O14727; 330,000 tested, 0.71% active; reconstituted apoptosome caspase-3 activity, DEVD-Rh110 fluorescence; inhibition, % at 20 µM; AID 489030; active means inhibition of at least 40% at 20 µM
#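 detection = Rh110 fluorescence intensity | test system = biochemical Apaf-1 apoptosome reconstitution | also added = cytochrome c and DEVD-Rh110 substrate | schedule = 30 min plus 50 min, RT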
# UBC13 polyUb – inhibitors of human UBC13 polyubiquitin chain formation | P61088 | TR-FRET | inhibition, % at 20 µM | 330,000 tested, 0.47% active | AID 485273; in the data active means inhibition above about 45%, passing the limit was not always enough
# XBP1 UPR activ – activators of adaptive arm of unfolded protein response (XBP1). CHO-XBP1 luciferase reporter, IRE1-XBP1 UPR activation, luminescence; percent of tunicamycin response, DMSO as zero. 330,000 tested, 0.33% active. AID 463104. activation, % at 20 µM;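 active means versus positive control, 20 µM dose yields 30% or more activation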
#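 Assay system: IRE1-XBP1 luciferase reporter CHO line. Input: 1000 cells/well. Buffer or medium: F12 with 10% serum. Doses: 20 µM, 1% DMSO. Times: overnight seeding at 37 °C, 6 h compound treatment at 37 °C. Technique: Steady-Glo luciferase glow luminescence, 10 min after reagent addition.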
# Mdm2 MdmX PPI – inhibitors of human Mdm2/MdmX interaction | O15151+Q00987 | SaOS-2 split-luciferase Mdm2/MdmX complementation, luminescence | inhibition, % at 8 µM | 330,000 tested, 3% active | AID 485346;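 active means inhibition of at least 50% at 8 µM in the primary screen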
# Target sequence (O15151 whole entry, looked up): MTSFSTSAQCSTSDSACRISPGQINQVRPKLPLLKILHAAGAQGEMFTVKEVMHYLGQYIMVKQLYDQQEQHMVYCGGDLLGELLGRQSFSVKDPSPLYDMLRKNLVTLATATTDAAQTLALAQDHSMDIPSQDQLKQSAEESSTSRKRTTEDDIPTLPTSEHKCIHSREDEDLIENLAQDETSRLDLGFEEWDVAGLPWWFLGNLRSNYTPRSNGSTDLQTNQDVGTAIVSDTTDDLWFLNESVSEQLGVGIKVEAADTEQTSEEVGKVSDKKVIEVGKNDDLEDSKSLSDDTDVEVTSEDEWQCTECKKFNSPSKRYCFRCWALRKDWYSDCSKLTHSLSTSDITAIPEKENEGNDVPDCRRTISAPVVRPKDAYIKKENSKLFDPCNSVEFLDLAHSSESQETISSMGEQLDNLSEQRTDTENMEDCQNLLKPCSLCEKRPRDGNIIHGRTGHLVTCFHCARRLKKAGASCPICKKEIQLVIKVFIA
# Target sequence (Q00987 whole entry, looked up): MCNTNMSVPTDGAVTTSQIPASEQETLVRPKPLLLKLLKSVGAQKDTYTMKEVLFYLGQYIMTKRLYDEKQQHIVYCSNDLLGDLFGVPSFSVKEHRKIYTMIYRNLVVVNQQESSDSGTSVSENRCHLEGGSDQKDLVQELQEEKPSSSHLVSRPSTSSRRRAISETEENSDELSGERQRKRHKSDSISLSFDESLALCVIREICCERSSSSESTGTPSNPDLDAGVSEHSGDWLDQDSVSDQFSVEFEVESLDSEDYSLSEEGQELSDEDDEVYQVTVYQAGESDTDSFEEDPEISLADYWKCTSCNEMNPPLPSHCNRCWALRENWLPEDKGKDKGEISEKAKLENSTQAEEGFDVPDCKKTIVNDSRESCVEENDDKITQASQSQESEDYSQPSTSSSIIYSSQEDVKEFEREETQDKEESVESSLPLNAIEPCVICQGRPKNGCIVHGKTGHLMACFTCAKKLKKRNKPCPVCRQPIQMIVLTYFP
# UPR CHOP act – activators of apoptotic arm of unfolded protein response (CHOP); 330,000 tested, 0.34% active; CHO-CHOP luciferase reporter, UPR activation, luminescence; percent of tunicamycin response over DMSO baseline; activation, % at 10 µM;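 active means at 10 µM dose, activation of 40% or more, normalized to positive control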
#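 Material: CHO-CHOP cells, stable luciferase reporter of PERK-eIF2a-CHOP signalling; quantity: 500 reporter cells seeded per well; buffer or medium: F12 medium containing 10% fetal bovine serum; compound: one dose, 10 µM in 0.5% DMSO; incubation: 6 h compound treatment, 37 °C; measured by: Steady-Glo luciferase luminescence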
# Mdm2-MdmX conf – human Mdm2/MdmX binding inhibition, confirmed; shares compounds with Mdm2 MdmX PPI; luminescent assay; inhibition, % at 8 µM; 10,000 tested, 55% active; in the data active means inhibition above about 40%
# Full FLuc ctr – inhibits full-length luciferase, flagging false Mdm2/MdmX hits; SaOS-2 full-length luciferase counterscreen, luminescence; shares compounds with Mdm2 MdmX PPI; AID 504607; inhibition, % at 8 µM; 6,200 tested, 77% active;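 active means mean inhibition at 8 µM reaching about 37%, which flags the compound as non-specific, limit read from the data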;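 further: p53-null SaOS-2 cells with luciferase driven by a doxycycline-inducible promoter; compound on cells about two nights before reading with doxycycline added after day one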
# Hits are given with their value; – = inactive; · = no result shown.
SMILES,Apaf1 inhib,UBC13 polyUb,XBP1 UPR activ,Mdm2 MdmX PPI,UPR CHOP act,Mdm2-MdmX conf,Full FLuc ctr
COc1ccc(Cl)cc1C(=O)NC(=S)Nc1cc(-c2nc3ccccc3[nH]2)ccc1C,–,–,–,76,–,–,·
CCC(C(=O)NC1CCCC1)N(Cc1ccc2c(c1)OCO2)C(=O)c1snc(C(N)=O)c1N (stereo unspecified),–,–,–,–,–,·,·
CCOC(=O)N1CCN(C(=O)c2ccc(Cn3c(=S)[nH]c4cc(OCC)c(OCC)cc4c3=O)cc2)CC1,–,–,–,54,–,–,·
CC(NC(=O)COC(=O)C1CCN(c2ccc(C(F)(F)F)cn2)CC1)c1ccc(F)cc1 (stereo unspecified),–,–,–,–,–,·,·
Cn1cc([N+](=O)[O-])c(C(=O)Nc2cc(Oc3cccnc3)cc([N+](=O)[O-])c2)n1,–,–,–,82,–,–,·
Cc1cc(NC(=O)CSc2nc3c(sc4ccccc43)c(=O)n2CCCN2CCOCC2)n[nH]1,–,–,–,70,–,82,125
Cc1cccc(-c2cc3nc4c(c(N5CCOCC5)n3n2)CCCC4)c1,–,–,–,64.5,–,–,·
CS(=O)(=O)Nc1ccccc1C(=O)Nc1cc(Cl)cc(Cl)c1,–,–,–,60,–,92,–
CCc1cccc(C)c1NC(=S)N(CCCN1CCOCC1)Cc1cccnc1,–,–,–,–,–,·,·
O=C(CCCN1C(=O)/C(=C/c2ccccc2)SC1=S)Nc1cccc(O)c1,–,–,–,100,–,93,58
Cn1cc([N+](=O)[O-])c(C(=O)Nc2ccc(C(=O)N3CCCCC3)cc2)n1,–,–,–,–,–,·,·
CCCN1CCc2c(sc3nc(SCC)n(-c4ccc(OC)cc4)c(=O)c23)C1,–,–,–,–,–,·,·
CCN1C(=O)C(O)(C2COC(C)(C)CC2=O)c2ccccc21 (stereo unspecified),–,–,–,–,–,·,·
Cc1ccccc1Nc1c(-c2ccccn2)nc2ccccn12,–,–,–,65,–,46,52
COc1cc(NC(=O)c2ccc(Br)cc2)ccc1NC(=O)c1cc2ccccc2o1,–,–,–,–,–,·,·
Cc1ccc(N2CCN(C(=O)C3CCCN(c4ncnc5c4nc4n5CCCCC4)C3)CC2)c(C)c1 (stereo unspecified),–,–,–,72.2,–,–,56.5
CC(C)N(C(=O)CSc1nnc(-c2ccc3c(c2)OCO3)n1C)C(C)C,–,–,–,–,–,·,·
Cc1oc(-c2ccccc2)nc1C(=O)O,–,–,–,77.0,–,–,·
Cc1cc(Br)c(OCc2ccc(C(=O)N/N=C3\CC4CC=CC34)cc2)c(Br)c1 (stereo unspecified),–,–,–,–,–,·,·
O=C(Nc1ccc(F)cc1)c1nc(S(=O)(=O)Cc2ccccc2)ncc1Cl,–,–,–,95.8,–,94.5,52.1
C=CCNc1nc(NCc2ccccc2)c(C#N)c2c1CN(C)CC2,–,–,–,74,–,52,61
Cc1ccc(C(C)C)cc1OCC(=O)Nc1nnc(C2CC2)s1,–,–,–,88,–,65,–
C[C@@H](C(=O)N1CCN(C(=O)OC(C)(C)C)CC1)n1cc(CCCN=C(NC(=O)OC(C)(C)C)NC(=O)OC(C)(C)C)nn1,–,–,–,–,–,·,·
Cc1cc(Sc2ncnc(N)c2[N+](=O)[O-])ncn1,–,–,–,93,–,–,·
Cc1cc([N+](=O)[O-])cc(/C=N\NC(=O)C2COc3ccccc3O2)c1O (stereo unspecified),–,–,–,51.6,–,40.5,–
SMILES,Apaf1 inhib,UBC13 polyUb,XBP1 UPR activ,Mdm2 MdmX PPI,UPR CHOP act,Mdm2-MdmX conf,Full FLuc ctr
CCN(CC)c1cc(CS(=O)c2ccccc2)nc(-c2ccccc2)n1 (stereo unspecified),–,–,–,–,–,·,·
COc1ccc(-c2cc(=Nc3c(C)n(C)n(-c4ccccc4)c3=O)c3ccccc3o2)cc1,–,–,–,–,–,·,·
N=c1n(CCN2CCCCC2)c2ccccc2n1CC(=O)c1cccc([N+](=O)[O-])c1,–,–,–,73,–,–,·
Cc1ccc(C)c(C(=O)c2ccccc2NC(=O)c2ccccn2)c1,–,–,–,57.2,–,57.8,72.5
COc1cc(NC(=O)c2ccccc2)c(OC)cc1NC(=O)CSc1[nH]c(=O)cc(C)c1C#N,–,–,–,83.8,–,–,·
CN(C)CCCN(C(=O)c1ccc(S(=O)(=O)N2CCc3ccccc32)cc1)c1nc2ccc(F)cc2s1,–,–,–,–,–,·,·
Cc1ccc(NC(=S)NCc2ccc3c(c2)cc(C)n3C)c(C)c1,–,–,–,–,–,·,·
COc1ccc(CCCC(=O)NCc2ccccc2)cc1C,–,–,–,53,–,48,71
Oc1ccccc1-c1cc(-c2cccc(F)c2)n[nH]1,–,–,–,–,–,·,·
Cc1ccc(N2C(=O)CC(Sc3nc4ccccc4o3)C2=O)cc1Cl (stereo unspecified),–,–,–,89,–,–,·
Cc1cccc(N2CCN(C(=O)C3CCN(c4ncnc5c4nc4n5CCCCC4)CC3)CC2)c1C,–,–,–,–,–,·,·
CCOC(=O)c1c(NC(=O)CSc2nnnn2C)sc(CC)c1C,–,–,–,–,–,·,·
COc1cc(C(=O)OCCCN2CCCN(CCCOC(=O)c3cc(OC)c(OC)c(OC)c3)CC2)cc(OC)c1OC,–,–,–,61,–,41,86
COc1ccc(S(=O)(=O)N2CCOCC2)cc1NC(=O)COC(=O)c1ccc([N+](=O)[O-])s1,–,–,–,–,–,·,·
CCn1c(=S)sc2c(=O)n(CC(=O)Nc3ccccc3C(F)(F)F)c(C)nc21,–,–,–,53,–,–,·
Cc1ccnc(NC(=O)c2cccc(S(=O)(=O)N3CCCC3)c2)c1,–,–,–,–,–,·,·
Cc1ccc(NC(=O)C2CCCN(c3ncnc4c3nc3n4CCCCC3)C2)cc1Cl (stereo unspecified),–,–,–,–,–,·,·
CCc1nc2ccccc2c(C(=O)OCC(=O)Nc2cccc(S(=O)(=O)N3CCOCC3)c2)c1C,–,–,–,66,–,75,45
Cc1ccc2oc(=O)c3cc(C(=O)NCCCN4CCCCCC4)sc3c2c1,–,–,–,–,–,·,·
Cc1ccccc1/C=N/N1CCN(c2ccccc2)CC1,–,–,–,–,–,·,·
O=C(Nc1nnc(S(=O)(=O)N2CCN(c3ccc(F)cc3)CC2)s1)c1ccco1,–,–,–,–,–,·,·
Cc1nc2c(sc(=S)n2Cc2ccco2)c(=O)n1CC(=O)Nc1ccc(F)cc1,–,–,–,52,–,–,·
COC(=O)C1=C(C(=O)OC)[C@@H]2N(C)c3ccc(OC)cc3[C@@]23C[C@@H](C(=O)OC)N(C(=O)c2ccc(Br)cc2)C3=N1,–,–,–,69,–,–,·

# Assay outcomes from PubChem.
